The subject of one data set is MKN-45. Kind of data set: Cytotoxicity against human MKN-45 cells assessed as inhibition of cell proliferation measured after 72 hrs by MTT assay. Format: functional, cell-based. The note with it: MKN-45, 72 h. In general terms: Tetrazolium dyes change colour on reduction, which living cells bring about.
Data set [1] concerns the target Platelet-derived growth factor receptor alpha (Homo sapiens, UniProt P16234). Kind of data set: Inhibition of PDGFR alpha (unknown origin) using poly (Glu, Tyr)4:1 as substrate in presence of ATP measured after 30 mins by HTRF assay. Summed up:
(§1)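 Kinase inhibition measured by homogeneous time-resolved fluorescence (HTRF) across a panel of Ron, ALK and other tyrosine kinases, with IC50 as the read-out.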

Data set [2] in a line: Toxicity in Balb/c mouse assessed as allergic reaction at 100 to 200 mg/kg, ip measured after 15 days. Format: organism-based. The note with it: in vivo, 360 h, dose 100-200 mg/kg, time 15 day. Summed up: (§2)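 Acute toxicity in 8-week-old male BALB/c mice, randomized into groups of n = 10. Single intraperitoneal dose on day 0 of vehicle or 100, 200, 300 or 400 mg/kg, plus an untreated control group. Mice watched for 15 days for deaths, abnormalities, anaphylactic or allergic reactions and body weight loss.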

Data set [3] is described as follows: Half life in Balb/c mouse at 8 mg/kg, po measured after 24 hrs by LC/MS/MS analysis. The class given is ADME, organism-based. The note with it: in vivo. In a few lines:
(§3)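 BALB/c mice dosed once orally at 8 mg/kg or intravenously at 2 mg/kg. Plasma concentration followed over time, and Cmax, Tmax, AUC0-∞, elimination half-life, clearance and oral bioavailability were derived from it.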

For data set [4], the system named is A549. Kind of data set: Induction of apoptosis in human A549 cells assessed as early apoptosis measured after 12 hrs by Annexin V-FITC/ Propidium iodide stain based flow cytometry assay. Format: functional, cell-based. The note with it: dose 0.25-1 µM. Summed up:
(§4)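 Cells double-stained with FITC-annexin V and propidium iodide, then flow cytometry gave the percentages of early and late apoptotic cells.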
In general terms: A flow cytometer gives signals particle by particle.

The nature of data set [5]: Half life in Balb/c mouse at 2 mg/kg, iv measured after 24 hrs by LC/MS/MS analysis. The class given is ADME, organism-based. The note with it: in vivo. Summed up:
as §3

Data set [6] is described as follows: Selectivity index, ratio of IC50 for human HUVEC cells assessed as inhibition of cell proliferation to IC50 of HT-29 cells assessed as inhibition of cell proliferation. The note with it: HUVEC cells versus HT-29 cells, read-out: Selectivity Index. Format: toxicity.
A short description of data set [7]: Toxicity in Balb/c mouse assessed as body weight at 100 to 200 mg/kg, ip measured after 15 days. The conditions noted are these: in vivo, 360 h, dose 100-200 mg/kg, time 15 day. The class given is organism-based. Summed up:
as §2

Data set [8] relates to A549. Kind of data set: cells. The conditions noted are these: Homo sapiens, A549, 72 h.
Data set [9] in a line: AUC (0 to infinity) in Balb/c mouse at 8 mg/kg, po measured after 24 hrs by LC/MS/MS analysis. The class given is ADME, organism-based. On the set-up: route oral, time 24 hrs, dose 8 mg/kg. The note with it: in vivo. Summed up: as §3
Data set [10] deals with Vascular endothelial growth factor receptor 2 (Homo sapiens, UniProt P35968). The data set is described as follows: Inhibition of VEGFR 2 (unknown origin) using poly (Glu, Tyr)4:1 as substrate in presence of ATP measured after 30 mins by HTRF assay. A general note: Time-resolved FRET reads energy transfer from a long-lived donor to a nearby acceptor.
A further data set has as its system MDA-MB-231. The data set is described as follows: Cytotoxicity against human MDA-MB-231 cells assessed as inhibition of cell proliferation measured after 72 hrs by MTT assay. The class given is functional, cell-based. The conditions noted are these: MDA-MB-231, 72 h.
Data set [11] in a line: Toxicity in Balb/c mouse assessed as survival rate at 200 mg/kg, ip measured after 15 days. The class given is organism-based. The note with it: in vivo, time 15 day. In a few lines:
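Acute toxicity: 8-week-old male BALB/c mice, randomized in groups of n = 10, given a single intraperitoneal injection on day zero (vehicle only, 100, 200, 300 or 400 mg/kg). A further untreated group served as normal control. Survival on day 15 was reported as a percentage.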

A short description of data set [12]: Tmax in Balb/c mouse at 8 mg/kg, po measured after 24 hrs by LC/MS/MS analysis. Format: ADME, organism-based. The note with it: in vivo. Summed up: as §3
Data set [13] has as its target Vascular endothelial growth factor receptor 3 (Homo sapiens, UniProt P35916). Kind of data set: Inhibition of FLT-4 (unknown origin) using poly (Glu, Tyr)4:1 as substrate in presence of ATP measured after 30 mins by HTRF assay. Summed up: as §1
A short description of data set [14]: Clearance in Balb/c mouse at 8 mg/kg, po measured after 24 hrs by LC/MS/MS analysis. The note with it: in vivo. Format: ADME, organism-based. Summed up:
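Clearance from the plasma profile of BALB/c mice after a single oral dose of 8 mg/kg.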

Data set [15] addresses Hepatocyte growth factor receptor (Homo sapiens, UniProt P08581). Kind of data set: Inhibition of human c-MET phosphorylation in human A549 cells measured after 1 hr by western blot analysis. The note with it: dose 2-8 µmol/L.
Data set [16] relates to A549. The data set is described as follows: Induction of apoptosis in human A549 cells assessed as early apoptosis at 1 uM measured after 12 hrs by Annexin V-FITC/ Propidium iodide stain based flow cytometry assay relative to control. Format: functional. In a few lines: as §4
The target of data set [17] is Macrophage-stimulating protein receptor (Homo sapiens, UniProt Q04912). The data set is described as follows: Inhibition of Ron (unknown origin) using poly (Glu, Tyr)4:1 as substrate in presence of ATP measured after 30 mins by HTRF assay. In a few lines: as §1
Data set [18] in a line: Cmax in Balb/c mouse at 8 mg/kg, po measured after 24 hrs by LC/MS/MS analysis. The arrangement: route oral, time 24 hrs, dose 8 mg/kg. The conditions noted are these: in vivo. Format: ADME, organism-based. Summed up: as §3
Data set [19] concerns the target Epidermal growth factor receptor (Homo sapiens, UniProt P00533). The data set is described as follows: Inhibition of EGFR (unknown origin) using poly (Glu, Tyr)4:1 as substrate in presence of ATP measured after 30 mins by HTRF assay. Summed up: as §1

Calls of active or inactive are those of the source. The rule behind the calls is not given here.

Vascular endothelial growth factor receptor 3, sequence (P35916 whole entry): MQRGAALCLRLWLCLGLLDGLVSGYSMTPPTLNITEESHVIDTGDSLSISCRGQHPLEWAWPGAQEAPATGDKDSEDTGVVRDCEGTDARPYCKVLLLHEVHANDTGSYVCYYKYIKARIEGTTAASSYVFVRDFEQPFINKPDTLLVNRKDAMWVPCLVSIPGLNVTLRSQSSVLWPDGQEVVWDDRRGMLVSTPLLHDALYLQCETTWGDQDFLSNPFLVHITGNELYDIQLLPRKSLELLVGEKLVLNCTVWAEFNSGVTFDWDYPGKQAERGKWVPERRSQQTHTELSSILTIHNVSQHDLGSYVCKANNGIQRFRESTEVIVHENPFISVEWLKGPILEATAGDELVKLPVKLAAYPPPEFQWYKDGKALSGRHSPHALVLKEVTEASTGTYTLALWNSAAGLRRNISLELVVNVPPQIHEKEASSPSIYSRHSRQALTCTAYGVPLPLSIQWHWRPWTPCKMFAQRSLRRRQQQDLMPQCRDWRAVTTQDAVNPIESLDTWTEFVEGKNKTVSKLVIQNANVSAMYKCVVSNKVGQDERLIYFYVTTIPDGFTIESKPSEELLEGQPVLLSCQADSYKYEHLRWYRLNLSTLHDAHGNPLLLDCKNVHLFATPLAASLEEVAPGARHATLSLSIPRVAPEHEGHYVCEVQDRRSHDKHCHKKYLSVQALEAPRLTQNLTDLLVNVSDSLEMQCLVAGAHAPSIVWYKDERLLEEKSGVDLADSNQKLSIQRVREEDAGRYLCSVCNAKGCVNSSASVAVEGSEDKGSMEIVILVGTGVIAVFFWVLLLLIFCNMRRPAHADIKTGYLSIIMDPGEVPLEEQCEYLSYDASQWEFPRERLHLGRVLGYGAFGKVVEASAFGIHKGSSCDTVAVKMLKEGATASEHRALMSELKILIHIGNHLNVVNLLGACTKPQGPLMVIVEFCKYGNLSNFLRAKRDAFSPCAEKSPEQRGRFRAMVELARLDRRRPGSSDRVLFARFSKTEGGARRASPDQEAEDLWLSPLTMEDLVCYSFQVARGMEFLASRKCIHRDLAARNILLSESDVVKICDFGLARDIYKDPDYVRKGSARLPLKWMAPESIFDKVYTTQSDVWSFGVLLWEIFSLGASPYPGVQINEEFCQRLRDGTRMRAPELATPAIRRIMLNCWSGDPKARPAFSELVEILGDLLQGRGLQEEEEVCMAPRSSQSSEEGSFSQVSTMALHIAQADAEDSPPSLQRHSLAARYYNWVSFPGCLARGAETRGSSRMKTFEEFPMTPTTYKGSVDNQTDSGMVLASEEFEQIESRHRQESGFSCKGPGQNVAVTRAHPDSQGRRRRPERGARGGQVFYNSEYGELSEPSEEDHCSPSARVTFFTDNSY
Platelet-derived growth factor receptor alpha, sequence (P16234 whole entry): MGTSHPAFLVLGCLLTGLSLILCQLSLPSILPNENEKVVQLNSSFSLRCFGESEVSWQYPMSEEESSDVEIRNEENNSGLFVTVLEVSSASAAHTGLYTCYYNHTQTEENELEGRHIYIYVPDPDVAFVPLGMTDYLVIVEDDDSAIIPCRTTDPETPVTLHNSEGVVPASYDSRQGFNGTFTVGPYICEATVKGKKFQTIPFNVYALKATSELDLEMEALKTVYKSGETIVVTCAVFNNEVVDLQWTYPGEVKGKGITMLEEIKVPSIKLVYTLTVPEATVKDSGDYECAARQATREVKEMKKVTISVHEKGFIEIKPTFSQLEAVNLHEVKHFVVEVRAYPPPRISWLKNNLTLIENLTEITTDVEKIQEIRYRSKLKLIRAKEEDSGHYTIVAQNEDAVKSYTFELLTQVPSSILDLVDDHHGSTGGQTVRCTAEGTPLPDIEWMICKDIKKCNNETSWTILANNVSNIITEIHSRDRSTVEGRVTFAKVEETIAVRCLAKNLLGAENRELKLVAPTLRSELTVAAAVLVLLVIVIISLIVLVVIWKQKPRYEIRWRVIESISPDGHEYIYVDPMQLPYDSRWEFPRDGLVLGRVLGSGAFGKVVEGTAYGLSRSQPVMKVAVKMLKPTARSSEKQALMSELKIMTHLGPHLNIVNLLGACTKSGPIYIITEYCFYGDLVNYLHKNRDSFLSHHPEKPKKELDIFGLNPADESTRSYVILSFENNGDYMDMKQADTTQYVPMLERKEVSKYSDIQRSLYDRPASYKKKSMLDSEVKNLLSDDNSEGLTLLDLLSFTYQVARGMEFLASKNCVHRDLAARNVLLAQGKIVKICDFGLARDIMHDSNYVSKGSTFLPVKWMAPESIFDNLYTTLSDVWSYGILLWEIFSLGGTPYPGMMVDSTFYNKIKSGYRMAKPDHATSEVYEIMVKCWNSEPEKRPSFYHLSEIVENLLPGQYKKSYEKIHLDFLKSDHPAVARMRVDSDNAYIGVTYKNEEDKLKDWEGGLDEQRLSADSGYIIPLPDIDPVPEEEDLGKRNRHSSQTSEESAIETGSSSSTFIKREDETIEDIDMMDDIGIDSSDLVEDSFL
Vascular endothelial growth factor receptor 2, sequence (P35968 whole entry): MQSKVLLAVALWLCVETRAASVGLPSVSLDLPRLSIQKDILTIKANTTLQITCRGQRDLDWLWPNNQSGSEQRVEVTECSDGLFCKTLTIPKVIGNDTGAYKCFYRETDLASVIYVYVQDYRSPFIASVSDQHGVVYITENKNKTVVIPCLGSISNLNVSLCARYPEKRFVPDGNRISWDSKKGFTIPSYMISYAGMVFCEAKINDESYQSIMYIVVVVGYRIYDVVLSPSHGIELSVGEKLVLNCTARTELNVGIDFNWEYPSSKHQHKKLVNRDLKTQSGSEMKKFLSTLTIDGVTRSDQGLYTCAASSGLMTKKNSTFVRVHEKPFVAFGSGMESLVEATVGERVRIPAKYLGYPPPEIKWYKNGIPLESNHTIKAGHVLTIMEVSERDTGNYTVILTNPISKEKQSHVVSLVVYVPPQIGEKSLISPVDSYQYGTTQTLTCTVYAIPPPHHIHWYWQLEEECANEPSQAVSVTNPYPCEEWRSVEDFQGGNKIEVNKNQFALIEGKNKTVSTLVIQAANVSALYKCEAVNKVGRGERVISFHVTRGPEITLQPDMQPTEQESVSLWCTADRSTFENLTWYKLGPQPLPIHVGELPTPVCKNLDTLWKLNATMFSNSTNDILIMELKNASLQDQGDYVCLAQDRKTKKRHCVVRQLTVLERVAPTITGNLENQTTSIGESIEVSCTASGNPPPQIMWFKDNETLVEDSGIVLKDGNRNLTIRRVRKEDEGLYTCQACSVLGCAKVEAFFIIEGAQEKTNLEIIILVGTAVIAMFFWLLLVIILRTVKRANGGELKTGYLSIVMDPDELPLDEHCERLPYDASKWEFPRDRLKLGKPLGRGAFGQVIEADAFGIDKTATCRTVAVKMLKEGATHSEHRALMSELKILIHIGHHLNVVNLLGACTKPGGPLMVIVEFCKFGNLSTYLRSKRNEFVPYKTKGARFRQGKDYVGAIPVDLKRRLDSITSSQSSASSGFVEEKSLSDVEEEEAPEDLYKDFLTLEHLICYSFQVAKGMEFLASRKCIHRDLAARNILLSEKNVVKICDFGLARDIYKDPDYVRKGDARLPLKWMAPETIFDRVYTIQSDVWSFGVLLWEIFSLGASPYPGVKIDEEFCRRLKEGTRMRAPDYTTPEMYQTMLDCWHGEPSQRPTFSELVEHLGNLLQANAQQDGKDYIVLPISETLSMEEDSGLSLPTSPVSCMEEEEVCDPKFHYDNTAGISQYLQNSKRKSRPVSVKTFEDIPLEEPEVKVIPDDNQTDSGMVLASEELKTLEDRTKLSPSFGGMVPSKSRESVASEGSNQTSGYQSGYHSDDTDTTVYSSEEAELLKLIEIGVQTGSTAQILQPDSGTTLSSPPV
Epidermal growth factor receptor, sequence (P00533 whole entry): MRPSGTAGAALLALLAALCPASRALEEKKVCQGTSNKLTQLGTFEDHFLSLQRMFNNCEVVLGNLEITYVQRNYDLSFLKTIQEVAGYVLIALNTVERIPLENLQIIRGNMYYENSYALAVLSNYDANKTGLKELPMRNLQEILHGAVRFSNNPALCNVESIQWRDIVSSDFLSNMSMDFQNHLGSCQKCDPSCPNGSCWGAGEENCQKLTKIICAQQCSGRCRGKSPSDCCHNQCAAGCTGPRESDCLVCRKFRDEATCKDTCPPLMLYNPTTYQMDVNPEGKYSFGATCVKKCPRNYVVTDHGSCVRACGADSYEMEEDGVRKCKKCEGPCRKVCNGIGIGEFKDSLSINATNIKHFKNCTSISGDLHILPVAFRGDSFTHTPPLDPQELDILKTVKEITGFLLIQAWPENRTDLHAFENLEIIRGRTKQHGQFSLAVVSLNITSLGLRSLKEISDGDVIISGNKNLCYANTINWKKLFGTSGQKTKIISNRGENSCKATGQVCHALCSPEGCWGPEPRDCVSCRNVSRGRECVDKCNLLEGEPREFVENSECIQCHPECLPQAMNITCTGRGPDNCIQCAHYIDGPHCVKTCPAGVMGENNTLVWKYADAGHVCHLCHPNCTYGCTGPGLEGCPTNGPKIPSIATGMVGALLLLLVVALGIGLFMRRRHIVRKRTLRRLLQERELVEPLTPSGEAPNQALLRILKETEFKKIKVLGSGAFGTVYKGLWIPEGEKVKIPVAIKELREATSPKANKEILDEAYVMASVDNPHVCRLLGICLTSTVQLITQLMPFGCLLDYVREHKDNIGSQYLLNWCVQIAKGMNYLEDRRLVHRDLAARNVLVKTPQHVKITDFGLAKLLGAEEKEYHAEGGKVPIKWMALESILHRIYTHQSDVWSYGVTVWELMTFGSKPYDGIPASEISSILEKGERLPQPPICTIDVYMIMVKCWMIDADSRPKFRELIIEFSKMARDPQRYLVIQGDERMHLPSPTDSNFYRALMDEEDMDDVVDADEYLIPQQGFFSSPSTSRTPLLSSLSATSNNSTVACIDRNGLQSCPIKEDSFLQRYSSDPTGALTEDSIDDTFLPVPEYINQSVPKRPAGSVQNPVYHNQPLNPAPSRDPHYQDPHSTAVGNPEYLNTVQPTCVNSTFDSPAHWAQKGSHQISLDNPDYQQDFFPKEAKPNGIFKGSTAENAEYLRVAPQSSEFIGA

On to `COCC/C(=N\S(=O)(=O)Cc1ccc(Cl)cc1)Nc1ccc(Oc2ccnc3cc(OCCCN4CCOCC4)c(OC)cc23)c(F)c1`, for which the IC50 in the data set on MKN-45 turned out to be 480 nM; in data set [1], 384 nM; in the data set on A549 [8], 280 nM; in [10], 673 nM; in the data set on MDA-MB-231 it was 720 nM; in data set [13] it was 358 nM. The values for the IC50 in data set [17] and in data set [19] were 412 nM and > 10000 nM, respectively. Besides, the Activity result is “Non-Toxic” in data set [2], “Dose-dependent effect” in the data set with A549 [4], “Non-Toxic” in data set [7] and 15.69% in the data set on A549 [16]. Moreover, the figures for the half-life in data set [3] and in [5] were 3.5 h and 1.8 h, respectively. Moreover, the selectivity ratio in data set [6] stood at 4.2. In addition, in data set [9], the AUC came out at 6.8 µg/h/mL. Also, the survival at 360 h in data set [11] is 100%. The Tmax in data set [12] is 2.5 h. This compound showed a CL/F in data set [14] of 19.7 mL/min/kg. Besides, in [15], the inhibition result was “Active”. In data set [18], this compound had a Cmax of 1230 ng/mL.

By IC50 is commonly meant the midpoint of a concentration-inhibition curve. By half-life is commonly meant the time in which the quantity being followed falls by half. Read a low half-life as rapid decline. Usually Tmax stands for the time from dosing to the highest level. A word on the CL/F: it is clearance divided by bioavailability, as obtained after extravascular dosing. As a reminder, the Cmax is the highest concentration seen after dosing.

The values are drawn from ChEMBL document CHEMBL4765349, “Design, synthesis and biological evaluation of novel N-sulfonylamidine-based derivatives as c-Met inhibitors via Cu-catalyzed three-component reaction” (Eur J Med Chem, 2020).
